Laboratory results taken from ChEMBL document CHEMBL4138242, “Synthesis and antibacterial evaluation of novel cationic chalcone derivatives possessing broad spectrum antibacterial activity” (Eur J Med Chem, 2018).

What was measured:
Klebsiella pneumoniae = assay: Antibacterial activity against drug-resistant carbapenemase producing Klebsiella pneumoniae clinical isolate KP-14-5 after 16 to 20 hrs by broth microdilution method; format: functional
In short: (§1)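 CLSI broth microdilution in Mueller-Hinton broth. A 4-6 h culture was diluted to about 10⁶ CFU/mL and mixed 1:1 with compound dilutions prepared at 256 to 0.5 µg/mL from aqueous stocks. Plates were incubated at 37 °C for 16-20 h and read visually for MIC. Each concentration was run in duplicate, and the experiment was repeated at least twice. Vancomycin and meropenem were comparators.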

Escherichia coli = assay: Antibacterial activity against drug-resistant NDM1 producing Escherichia coli clinical isolate 1460 after 16 to 20 hrs by broth microdilution method; format: functional; in short: as §1

SMILES: CCCCCCCC[N+](C)(C)CC(=O)Nc1ccc(C(=O)/C=C/c2ccccc2F)cc1.[Cl-]
- MIC (Klebsiella pneumoniae): 4 µg/mL
- MIC (Escherichia coli): 4 µg/mL
